Laboratory results reported in ChEMBL document CHEMBL3745620, “Design and Synthesis of DiselenoBisBenzamides (DISeBAs) as Nucleocapsid Protein 7 (NCp7) Inhibitors with anti-HIV Activity” (J Med Chem, 2015).
Calls of active or inactive are those of the source. The calls are words filed in the database; no cut-off is given here.

Columns and labels:
[1] = Antiviral activity against nevirapine-resistant SIV mac251 infected in human MT4 cells; format: functional, cell-based; conditions: Simian immunodeficiency virus
How it was run: (§1)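 MT-4 cells in RPMI 1640 with 10% heat-inactivated FCS were infected at the start of the experiment, with compound added across serial 5-fold dilutions in triplicate wells. Cells were seeded at 6 x 10^5 cells/ml. After 5 days, protection against virus-induced cytopathic effect was read by MTT reduction at OD540. […] Values are means ± SD of at least two experiments.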

[2] = Selectivity index, ratio of CC50 for human HUT78 cells to EC50 for HIV1 3B; format: toxicity, cell-based; conditions: read-out: Ratio CC50/EC50
How it was run: (§2)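 Chronically HIV-1 IIIB-infected HuT-78 cells washed four times in PBS to remove free virions and seeded at 2 × 10^5 cells/well with 7 serial 5-fold compound dilutions for 43 h at 37°C. Supernatant p24 measured by ELISA. Cytotoxicity was run in parallel by MTT plus microscopy. SI = CC50/EC50. Mean ± SD, ≥2 experiments.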

[3] = test system: Human immunodeficiency virus 1; assay: Antiviral activity against ritonavir-resistant HIV1 3B/RIT infected in human MT4 cells; format: functional, organism-based; conditions: Human immunodeficiency virus 1, 3B/RIT; how it was run: as §1
[4] = Selectivity index, ratio of CC50 for human MT4 cells to EC50 for NRTI/NNRTI-resistant HIV1 L6 harboring reverse transcriptase V75I/F77L/K103N/F116Y/Q151M/M184V mutant; format: toxicity, cell-based; conditions: read-out: Ratio CC50/EC50
How it was run: (§3)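 Uninfected and infected MT-4 cells were run in parallel in triplicate over serial 5-fold compound dilutions for 5 days, and viability was read by MTT at OD540. […] SI = CC50/EC50, from means of at least two experiments.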

[5] = Selectivity index, ratio of CC50 for human MT4 cells to EC50 for AZT-resistant HIV1 ADP/141 harboring reverse transcriptase D67N/K70R/T215F/K219Q mutant; format: toxicity, cell-based; conditions: read-out: Ratio CC50/EC50; how it was run: as §3
[6] = test system: Human immunodeficiency virus 1; assay: Antiviral activity against HIV1 3B infected in human MT4 cells assessed as inhibition of viral replication by measuring p24 Ag production at 2 ug/ml measured at 31 hrs post infection by ELISA; format: functional, organism-based
How it was run: (§4)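 MT-4 cells infected with HIV-1 IIIB at m.o.i. 0.5, 1 h adsorption, then seeded at 45,000 cells/well at 37°C. Compound added at times from 0 to 25 h post-infection. Read-out was p24 in supernatant by ELISA at 31 h post-infection.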

[7] = test system: Human immunodeficiency virus 1; assay: Antiviral activity against HIV1 3B infected in human MT4 cells assessed as protection against virus-induced cytopathic effect after 5 days by MTT assay; format: functional, organism-based; conditions: Human immunodeficiency virus 1, 3B, MT4, 120 h
How it was run: (§5)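 MT-4 cells in RPMI 1640 with 10% heat-inactivated FCS, resuspended at 6 x 10^5 cells/ml. Compounds added at start in serial 5-fold dilutions, triplicate wells, to mock- and virus-infected cells (100-300 CCID50 per well). After 5 days, viability by MTT reduction (OD540). […] Mean ± SD, at least two experiments.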

[8] = Cytotoxicity against human HUT78 cells assessed as reduction in cell viability after 5 days by MTT assay; format: cell-based
[9] = Selectivity index, ratio of CC50 for human MT4 cells to EC50 for ritonavir-resistant HIV1 B12 harboring […] L10I/I15V/I54V/L63P/V82A/I85V mutant; format: toxicity, cell-based; conditions: read-out: Ratio CC50/EC50; how it was run: as §3
[10] = test system: Human immunodeficiency virus 1; assay: Antiviral activity against ritonavir-resistant HIV1 B12 harboring […] L10I/I15V/I54V/L63P/V82A/I85V mutant infected in human MT4 cells; format: functional, organism-based; conditions: Human immunodeficiency virus 1, B12, MT4; how it was run: as §1
HuT78 = assay: Inhibition of NCp7 of HIV1 3B persistently infected in HUT78 cells assessed as accumulation of unprocessed Gag polyprotein after 43 hrs by Western blot analysis; format: cell-based; conditions: Human immunodeficiency virus 1
How it was run: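 Washed HuT-78(IIIB) cells (2x10^5 in 1 ml) treated with compound for 43 h at 37°C. Virions pelleted from clarified supernatant (36,670 g, 2 h, 4°C), lysed, run on SDS-PAGE and transferred to PVDF. Blot probed with mouse anti-p24 (1:5000), then HRP anti-mouse (1:2500), with chemiluminescent detection.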

[11] = Selectivity index, ratio of CC50 for human MT4 cells to EC50 for NNRTI-resistant HIV1 RES056 harboring reverse transcriptase K103N/181C double mutant; format: toxicity, cell-based; conditions: read-out: Ratio CC50/EC50; how it was run: as §3
[12] = Selectivity index, ratio of CC50 for human MT4 cells to EC50 for HIV-2 ROD; format: toxicity, cell-based; conditions: read-out: Ratio CC50/EC50
How it was run: (§6)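 Compounds added at start in serial 5-fold dilutions, triplicate wells, to mock- and virus-infected cells (100-300 CCID50 per well). After 5 days, viability by MTT reduction (OD540). Mean ± SD, at least two experiments.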

[13] = Selectivity index, ratio of CC50 for human MT4 cells to EC50 for nevirapine-resitant SIV Mac251
[14] = Selectivity index, ratio of CC50 for human MT4 cells to EC50 for ritonavir-resistant HIV1 3B/RIT; format: toxicity, cell-based; conditions: read-out: Ratio CC50/EC50; how it was run: as §3
[15] = test system: Human immunodeficiency virus 1; assay: Antiviral activity against AZT-resistant HIV1 ADP/141 harboring reverse transcriptase D67N/K70R/T215F/K219Q mutant infected in human MT4 cells; format: functional, organism-based; conditions: Human immunodeficiency virus 1, ADP/141, MT4; how it was run: as §1
[16] = Cytotoxicity against human MT4 cells assessed as cell viability after 5 days by MTT assay; format: cell-based; how it was run: as §6
[17] = test system: Human immunodeficiency virus 1; assay: Antiviral activity against HIV1 3B infected in human MT4 cells assessed as inhibition of viral replication by measuring p24 Ag production at 90 ug/ml measured at 31 hrs post infection by ELISA; format: functional, organism-based; how it was run: as §4
[18] = test system: Human immunodeficiency virus 1; assay: Antiviral activity against HIV1 3B persistently infected in HUT78 cells assessed as reduction of p24 production after 43 hrs by ELISA; format: functional, organism-based; conditions: Human immunodeficiency virus 1, 3B, HuT78, 43 h; how it was run: as §2
[19] = test system: Human immunodeficiency virus 1; assay: Antiviral activity against NNRTI-resistant HIV1 RES056 harboring reverse transcriptase K103N/181C double mutant infected in human MT4 cells; format: functional, organism-based; conditions: Human immunodeficiency virus 1, RES056, MT4; how it was run: as §1
[20] = test system: Human immunodeficiency virus 1; assay: Antiviral activity against NRTI/NNRTI-resistant HIV1 L6 harboring reverse transcriptase V75I/F77L/K103N/F116Y/Q151M/M184V mutant infected in human MT4 cells; format: functional, organism-based; conditions: Human immunodeficiency virus 1, L6, MT4; how it was run: as §1
[21] = test system: Human immunodeficiency virus 2; assay: Antiviral activity against HIV2 ROD infected in human MT4 cells assessed as protection against virus-induced cytopathic effect after 5 days by MTT assay; format: functional, organism-based; conditions: Human immunodeficiency virus 2, ISOLATE ROD, MT4, 120 h; how it was run: as §5
[22] = Selectivity index, ratio of CC50 for human MT4 cells to EC50 for HIV1 3B; format: toxicity, cell-based; conditions: read-out: Ratio CC50/EC50; how it was run: as §6
[23] = Cytotoxicity against human CEM cells by XTT assay; format: cell-based, CCRF-CEM
[24] = Selectivity index, ratio of CC50 for human CEM cells to EC50 for HIV1 3B; format: toxicity, cell-based, CCRF-CEM
[25] = test system: Human immunodeficiency virus 1; assay: Antiviral activity against HIV1 3B infected in human CEM cells assessed as protection against virus-induced cytopathic effect by XTT assay; format: functional, organism-based; conditions: Human immunodeficiency virus 1, 3B, CCRF-CEM
[26] = test system: Human immunodeficiency virus 1; assay: Antiviral activity against HIV1 3B infected in human MT4 cells assessed as inhibition of viral replication by measuring p24 Ag production at 60 ug/ml measured at 31 hrs post infection by ELISA; format: functional, organism-based; how it was run: as §4
[27] = test system: Human immunodeficiency virus 1; assay: Virucidal activity against HIV1 3B infected in human MT4 cells assessed as reduction of virus infectivity at 125 ug/ml after 1 hr by MTT assay; format: functional, organism-based
How it was run: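 HIV-1 IIIB stock incubated with compound in 100 µl RPMI-1640/10% FCS for 1 h at 37°C, then diluted 4000-fold. Residual infectivity titrated on MT-4 cells, with CCID50 calculated by the Reed and Muench method.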

[28] = test system: Human immunodeficiency virus 1; assay: Virucidal activity against HIV1 3B infected in MT4 cells assessed as reduction of virus infectivity at 125 ug/ml after 1 hr by MTT assay
[29] = test system: Human immunodeficiency virus 1; assay: Antiviral activity against HIV1 3B infected in human MT4 cells assessed as inhibition of viral replication by measuring p24 Ag production at 50 ug/ml measured at 31 hrs post infection by ELISA; format: functional, organism-based; how it was run: as §4

SMILES	EC50 [1]	selectivity ratio [2]	EC50 [3]	selectivity ratio [4]	selectivity ratio [5]	inhibition [6]	EC50 [7]	CC50 at 120 h [8]	selectivity ratio [9]	EC50 [10]	inhibition (HuT78)	selectivity ratio [11]	selectivity ratio [12]	Ratio CC50/EC50 [13]	selectivity ratio [14]	EC50 [15]	CC50 at 120 h [16]	EC50 [18]	EC50 [19]	EC50 [20]	also measured
CC[C@H](C)[C@H](NC(=O)c1ccccc1[Se][Se]c1ccccc1C(=O)N[C@H](C(=O)O)[C@@H](C)CC)C(=O)O	17400 nM	> 2.2	25.8 µM	6	11	Active	13.8 µM	> 162 µM	6	27.7 µM	Dose-dependent effect	6	13	9	6	14.7 µM	164 µM	73.2 µM	28 µM	25.9 µM	inhibition [17]: Active; EC50 [21]: 13.1 µM; selectivity ratio [22]: 12
CC[C@H](C)[C@H](NC(=O)c1ccccc1SSc1ccccc1C(=O)N[C@H](C(=O)O)[C@@H](C)CC)C(=O)O																					CC50 [23]: > 120 µM; selectivity ratio [24]: > 13.3; EC50 [25]: 9 µM
O=C(O)CC[C@H](NC(=O)c1ccccc1[Se][Se]c1ccccc1C(=O)N[C@@H](CCC(=O)O)C(=O)O)C(=O)O	1700 nM	6.5	5.42 µM	16	38	Active	3.31 µM	100 µM	8	14.5 µM	Dose-dependent effect	29	34	63	20	2.8 µM	107 µM	15.5 µM	3.61 µM	6.59 µM	inhibition [26]: Active; Activity [27]: Active; Activity [28]: Active; EC50 [21]: 3.18 µM; selectivity ratio [22]: 32
O=C(O)CNC(=O)c1ccccc1[Se][Se]c1ccccc1C(=O)NCC(=O)O	2210 nM	7.8	3.3 µM	34	26	Active	3.15 µM	108 µM	18	6.43 µM	Dose-dependent effect	33	34	52	36	4.51 µM	117 µM	14.1 µM	3.51 µM	3.44 µM	inhibition [29]: Active; Activity [27]: Active; Activity [28]: Active; EC50 [21]: 3.5 µM; selectivity ratio [22]: 37
